Source: ChEMBL document CHEMBL2417548, “Design and synthesis of novel 3-substituted-indole derivatives as selective H3 receptor antagonists and potent free radical scavengers” (Bioorg Med Chem, 2013)
Calls of active or inactive are those of the source. No cut-off for these calls is given here.

Columns and labels:
Histamine H3 receptor [1] = molecular target: T1, Histamine H3 receptor (Homo sapiens, UniProt Q9Y5N1); test: Antagonist activity at human histamine H3 receptor expressed in HEK293 cells assessed by forskolin induced cAMP response element activation after 5 hrs by luciferase reporter gene assay; assay type: functional, cell-based
[2] = Antioxidant activity assessed as ABTS free radical scavenging activity after 6 mins by spectrophotometry; assay type: functional
Summary of the method: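 ABTS (7 mM in water) reacted with 2.45 mM potassium persulfate (final), held in dark at room temperature ≥18 h to form radical cation, then serially diluted. Antioxidant added, mixed by pipette bubbling; absorbance at 415 nm read 6 min after addition, equilibrated at 30 °C. Each treatment repeated three times; melatonin as comparator.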

hERG (KCNH2) [3] = molecular target: T2, hERG (KCNH2) (Homo sapiens, UniProt Q12809); test: Inhibition of human ERG expressed in HEK293 cells assessed as membrane depolarization at 3 uM by patch-clamp method; assay type: cell-based; settings: HEK293 cells that express hERG
[4] = molecular target: Histamine H4 receptor (Homo sapiens) (UniProt Q9H3N8); test: Antagonist activity at human histamine H4 receptor expressed in HEK293 cells assessed by forskolin induced cAMP response element activation after 5 hrs by luciferase reporter gene assay; assay type: functional, cell-based
Summary of the method: (§1)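 Stable HEK-293 lines co-transfected with human H1, H2 or H4 receptor plus pCRE-Luc (G418 800 µg/mL selection), grown overnight to 90–95% confluence. Cells got 10 µM forskolin plus graded compound concentrations with 5 µM histamine in serum-free DMEM, 5 h at 37 °C. Read-out was firefly luciferase. Triplicate points, three separate experiments.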

Histamine H3 receptor [5] = molecular target: T1, Histamine H3 receptor; test: Displacement of […] from human histamine H3 receptor expressed in HEK293 cells after 90 to 120 mins by liquid scintillation counting; assay type: cell-based
[6] = molecular target: Histamine H1 receptor (Homo sapiens) (UniProt P35367); test: Antagonist activity at human histamine H1 receptor expressed in HEK293 cells assessed by forskolin induced cAMP response element activation after 5 hrs by luciferase reporter gene assay; assay type: functional, cell-based; summary of the method: as §1
[7] = molecular target: Histamine H2 receptor (Homo sapiens) (UniProt P25021); test: Antagonist activity at human histamine H2 receptor expressed in HEK293 cells assessed by forskolin induced cAMP response element activation after 5 hrs by luciferase reporter gene assay; assay type: functional, cell-based; summary of the method: as §1
hERG (KCNH2) [8] = molecular target: T2, hERG (KCNH2); test: Inhibition of human ERG expressed in HEK293 cells assessed as membrane depolarization at 100 nM by patch-clamp method; assay type: cell-based; settings: HEK293 cells that express hERG

T2 sequence (Q12809 whole entry): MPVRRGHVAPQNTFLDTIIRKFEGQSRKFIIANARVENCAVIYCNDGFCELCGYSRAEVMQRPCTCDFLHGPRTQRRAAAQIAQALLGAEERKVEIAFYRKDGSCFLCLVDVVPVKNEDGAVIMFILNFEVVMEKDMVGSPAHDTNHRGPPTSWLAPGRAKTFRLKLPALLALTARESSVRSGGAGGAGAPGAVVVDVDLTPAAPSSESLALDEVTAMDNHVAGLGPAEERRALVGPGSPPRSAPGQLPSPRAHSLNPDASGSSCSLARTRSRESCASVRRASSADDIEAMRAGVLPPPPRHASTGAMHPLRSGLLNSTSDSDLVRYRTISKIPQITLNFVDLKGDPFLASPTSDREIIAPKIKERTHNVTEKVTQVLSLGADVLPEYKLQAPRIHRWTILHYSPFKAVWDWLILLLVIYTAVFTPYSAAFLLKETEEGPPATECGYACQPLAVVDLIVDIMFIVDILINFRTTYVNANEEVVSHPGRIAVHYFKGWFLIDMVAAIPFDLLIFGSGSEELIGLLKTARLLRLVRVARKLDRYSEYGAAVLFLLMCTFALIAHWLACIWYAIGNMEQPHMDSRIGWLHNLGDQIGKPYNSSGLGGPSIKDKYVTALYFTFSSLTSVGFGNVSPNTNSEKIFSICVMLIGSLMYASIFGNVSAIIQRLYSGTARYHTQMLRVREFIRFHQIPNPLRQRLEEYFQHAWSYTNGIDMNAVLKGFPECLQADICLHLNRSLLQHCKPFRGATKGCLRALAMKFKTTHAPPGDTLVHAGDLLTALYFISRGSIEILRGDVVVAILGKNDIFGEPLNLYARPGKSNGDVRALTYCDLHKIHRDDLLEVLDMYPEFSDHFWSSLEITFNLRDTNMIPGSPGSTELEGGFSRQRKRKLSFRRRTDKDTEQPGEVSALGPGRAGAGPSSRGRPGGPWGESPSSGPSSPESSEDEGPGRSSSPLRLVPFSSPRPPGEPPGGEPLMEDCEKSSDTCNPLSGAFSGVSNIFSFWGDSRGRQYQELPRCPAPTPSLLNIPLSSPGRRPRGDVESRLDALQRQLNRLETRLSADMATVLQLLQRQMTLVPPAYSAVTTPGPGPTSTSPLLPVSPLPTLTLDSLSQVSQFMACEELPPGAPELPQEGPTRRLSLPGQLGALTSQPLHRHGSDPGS
T1 sequence (Q9Y5N1 whole entry): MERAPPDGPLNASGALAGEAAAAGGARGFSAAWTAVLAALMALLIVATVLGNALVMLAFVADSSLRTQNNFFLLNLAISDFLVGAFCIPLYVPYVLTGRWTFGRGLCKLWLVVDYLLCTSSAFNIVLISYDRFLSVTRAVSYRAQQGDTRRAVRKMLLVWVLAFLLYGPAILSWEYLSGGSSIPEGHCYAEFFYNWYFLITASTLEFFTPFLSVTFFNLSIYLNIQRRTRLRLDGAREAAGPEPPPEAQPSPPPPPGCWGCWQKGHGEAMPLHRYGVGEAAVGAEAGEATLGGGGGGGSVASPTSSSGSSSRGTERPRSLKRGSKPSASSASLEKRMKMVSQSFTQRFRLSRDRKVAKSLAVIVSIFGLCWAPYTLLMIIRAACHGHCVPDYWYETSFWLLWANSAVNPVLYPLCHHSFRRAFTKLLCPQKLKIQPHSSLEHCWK
Histamine H2 receptor (Homo sapiens), sequence (P25021 whole entry): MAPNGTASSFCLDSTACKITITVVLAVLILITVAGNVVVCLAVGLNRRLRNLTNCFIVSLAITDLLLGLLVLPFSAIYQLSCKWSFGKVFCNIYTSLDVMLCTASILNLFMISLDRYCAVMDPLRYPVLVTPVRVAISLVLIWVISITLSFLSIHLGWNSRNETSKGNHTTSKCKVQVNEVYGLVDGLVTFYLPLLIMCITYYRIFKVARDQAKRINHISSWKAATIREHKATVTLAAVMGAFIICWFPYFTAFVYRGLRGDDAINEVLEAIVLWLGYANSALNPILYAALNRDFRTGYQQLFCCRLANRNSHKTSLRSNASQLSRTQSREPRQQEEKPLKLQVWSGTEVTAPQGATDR
Histamine H1 receptor (Homo sapiens), sequence (P35367 whole entry): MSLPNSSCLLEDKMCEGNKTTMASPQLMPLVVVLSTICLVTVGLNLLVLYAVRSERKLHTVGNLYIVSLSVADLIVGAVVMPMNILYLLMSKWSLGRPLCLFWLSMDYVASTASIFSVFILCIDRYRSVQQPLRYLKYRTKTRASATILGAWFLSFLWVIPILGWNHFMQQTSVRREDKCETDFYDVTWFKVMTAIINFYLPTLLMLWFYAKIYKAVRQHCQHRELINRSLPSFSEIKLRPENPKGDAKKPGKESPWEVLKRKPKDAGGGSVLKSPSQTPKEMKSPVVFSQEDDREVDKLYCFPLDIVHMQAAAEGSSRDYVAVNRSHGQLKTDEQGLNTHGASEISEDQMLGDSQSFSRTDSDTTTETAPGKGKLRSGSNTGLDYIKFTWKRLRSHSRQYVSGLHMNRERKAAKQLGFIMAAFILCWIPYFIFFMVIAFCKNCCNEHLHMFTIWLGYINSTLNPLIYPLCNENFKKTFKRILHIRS

Row | SMILES | IC50 (Histamine H3 receptor [1]) [nM] | further results
1 | c1ccc2c(CCCNc3ccc(CN4CCOCC4)cc3)c[nH]c2c1 | 490 | 
2 | COc1ccc2[nH]cc(CCNC(C)=O)c2c1 [MELATONIN] |  | IC50 [2]: 1920 nM
3 | O=C(Cc1c[nH]c2ccccc12)Nc1ccc(CN2CCOCC2)cc1 | 2190 | inhibition at 3 µM (hERG (KCNH2) [3]): 6%; IC50 [2]: 4710 nM
4 | c1ccc2c(CCNc3ccc(CN4CCCC4)cc3)c[nH]c2c1 | 180 | inhibition at 3 µM (hERG (KCNH2) [3]): 73%
5 | CCN(CC)Cc1ccc(NCCc2c[nH]c3ccccc23)cc1 | 290 | 
6 | CCN(CC)Cc1ccc(NC(=O)Cc2c[nH]c3ccccc23)cc1 | 3500 | 
7 | c1ccc2c(CCNc3ccc(CN4CCOCC4)cc3)c[nH]c2c1 | 49 | Activity [4]: inactive; inhibition at 3 µM (hERG (KCNH2) [3]): 54%; Ki (Histamine H3 receptor [5]): 4.26 nM; Activity [6]: inactive; IC50 [2]: 3050 nM; Activity [7]: inactive
8 | CCN(CC)Cc1ccc(OC(=O)CCc2c[nH]c3ccccc23)cc1 | > 10000 | 
9 | CCN(CC)Cc1ccc(NC(=O)CCc2c[nH]c3ccccc23)cc1 | > 10000 | 
10 | CCN(CC)Cc1ccc(OC(=O)Cc2c[nH]c3ccccc23)cc1 | 4610 | 
11 | COc1cc(N)c(Cl)cc1C(=O)NC1CCN(CCCOc2ccc(F)cc2)CC1OC (stereo not drawn) [CISAPRIDE] |  | inhibition at 0.1 µM (hERG (KCNH2) [8]): 89%

Further lines, with some results ahead:

Row | IC50 (Histamine H3 receptor [1]) [nM] | SMILES | further results
12 | 1210 | O=C(Nc1ccc(CN2CCCCC2)cc1)c1c[nH]c2ccccc12 | 
13 | > 10000 | O=C(CCc1c[nH]c2ccccc12)Oc1ccc(CN2CCCCC2)cc1 | 
14 | > 10000 | O=C(CCc1c[nH]c2ccccc12)Oc1ccc(CN2CCOCC2)cc1 | 
15 | 2460 | O=C(Cc1c[nH]c2ccccc12)Oc1ccc(CN2CCCC2)cc1 | 
16 | 790 | O=C(Cc1c[nH]c2ccccc12)Oc1ccc(CN2CCOCC2)cc1 | inhibition at 3 µM (hERG (KCNH2) [3]): 12%; IC50 [2]: 5320 nM
17 | 2840 | O=C(Cc1c[nH]c2ccccc12)Nc1ccc(CN2CCCCC2)cc1 | 
18 | 1370 | O=C(Cc1c[nH]c2ccccc12)Nc1ccc(CN2CCCC2)cc1 | 
19 | > 10000 | O=C(CCc1c[nH]c2ccccc12)Nc1ccc(CN2CCCCC2)cc1 | 
20 | > 10000 | O=C(CCc1c[nH]c2ccccc12)Nc1ccc(CN2CCOCC2)cc1 | 
21 | 80 | c1ccc2c(CCNc3ccc(CN4CCCCC4)cc3)c[nH]c2c1 | inhibition at 3 µM (hERG (KCNH2) [3]): 87%
22 | 540 | c1ccc2c(CNc3ccc(CN4CCCCC4)cc3)c[nH]c2c1 | 
23 | > 10000 | O=C(CCc1c[nH]c2ccccc12)Nc1ccc(CN2CCCC2)cc1 | 
24 | 1040 | O=C(Cc1c[nH]c2ccccc12)Oc1ccc(CN2CCCCC2)cc1 | 
25 | 2030 | O=C(Oc1ccc(CN2CCCCC2)cc1)c1c[nH]c2ccccc12 | 
26 | > 10000 | O=C(CCc1c[nH]c2ccccc12)Oc1ccc(CN2CCCC2)cc1 | 
